# An excerpt weighted towards active compounds, which were near 1.6% of everything screened.
# FLuc act counter: FLuc activators, initial screening, artefact control for FLuc-dependent activation tests, biochemical, ATPlite luminescence; ATPlite luciferase biochemical, 10 min; 0 = ATP-free wells, 1 = DMSO control; 200,000 tested, under 10 active; activation factor at 10 µM; Luciferin 4-monooxygenase (Photinus pyralis), P08659;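 active = luciferase activation factor, scaled between plate controls, of at least 2 with compound at 10 µM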
# Target sequence (P08659 whole entry, looked up): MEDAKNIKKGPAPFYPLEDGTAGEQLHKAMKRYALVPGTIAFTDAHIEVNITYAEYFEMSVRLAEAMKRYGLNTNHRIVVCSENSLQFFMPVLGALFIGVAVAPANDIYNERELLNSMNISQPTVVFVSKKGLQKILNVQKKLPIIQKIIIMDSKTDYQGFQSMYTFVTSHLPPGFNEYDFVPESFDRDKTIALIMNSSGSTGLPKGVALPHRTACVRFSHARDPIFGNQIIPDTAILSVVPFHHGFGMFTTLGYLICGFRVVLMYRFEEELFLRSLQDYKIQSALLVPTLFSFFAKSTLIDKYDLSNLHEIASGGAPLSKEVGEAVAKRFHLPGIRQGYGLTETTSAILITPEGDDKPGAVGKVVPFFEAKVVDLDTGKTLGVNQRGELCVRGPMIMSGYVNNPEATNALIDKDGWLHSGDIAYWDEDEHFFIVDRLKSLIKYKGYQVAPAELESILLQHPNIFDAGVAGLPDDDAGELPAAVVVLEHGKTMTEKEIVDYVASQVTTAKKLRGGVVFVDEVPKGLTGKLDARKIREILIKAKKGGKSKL
#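 Material: Luciferase/luciferin reagent mix; Doses: test compounds dosed from 2 mM stocks in 100% DMSO; Schedule: 10 min incubation after luciferase reagent addition, room temperature; Measured by: luminescence from luciferase reaction; Read-out: luminescence gain marking luciferase activators.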
# PPC-1+TRAIL kill: compounds killing PPC-1 cancer cells with TRAIL present, primary screen, TRAIL potentiator project, ATPLite luminescence, uHTS; PPC-1 cells + TRAIL, ATPLite viability luminescence; cell killing (% activity), % at 4 µM or 5 µM; actives 0.41% (n = 220,000);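 active = cell killing above 50% in the first pass at 4 µM, then a duplicate retest at 5 µM averaging 50% or more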;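 also: plate controls were cells with TRAIL plus DMSO for no effect and medium-only wells lacking cells for full effect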
# FLuc inh counter: firefly luciferase enzyme inhibitors, primary screen, artefact control for luciferase-based inhibitor screens, biochemical, luminescence, ATPLite; 10 min; inhibition, % at 10 µM; actives 1.5% (n = 200,000); AID 1006, 2008;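 active = inhibition above about 50% when tested at 10 µM, limit read from the data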
# TRAIL sens C8: viability loss with TRAIL in NB7+C8 cells, primary screen, TRAIL sensitizer project, cell-based, ATPlite luminescence | inhibition (viability loss, TRAIL sensitization), % at 10 µM | actives 1% (n = 360,000) | AID 624354, 2012;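 active = compounds causing at least 50% loss of cell viability in the single-dose screen, relative to plate controls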
# An asterisk follows results filed as active; x = no result given.
SMILES,FLuc act counter,PPC-1+TRAIL kill,FLuc inh counter,TRAIL sens C8
C(=N\Nc1nc2ccccc2[nH]1)/c1ccncc1,0.7,33,27,9
Cc1ccn2cc(C(=O)Nc3cccc(C(=O)NC4CC4)c3)nc2c1,x,x,x,54*
CCOc1ccc(C(=O)N/N=C/c2ccccc2[N+](=O)[O-])cc1,0.1,52*,89*,76*
COc1ccc(/C(C)=N/NC(=O)CNC(=O)c2cccnc2)cc1OC,x,x,x,-17
C[C@H](CO)N1C[C@H](C)[C@@H](CN(C)C(=O)NC2CCCCC2)Oc2c(NS(=O)(=O)c3cn(C)cn3)cccc2C1=O,x,x,x,6
Cn1cc(Cl)c(C(=O)Nc2nc3ccccc3s2)n1,0.4,18,61*,34
CN(C)c1ccc(/C=C/C(=O)c2ccccc2O)cc1,0.3,14,66*,14
Nc1ccc(-c2nc3cc(N)ccc3o2)cc1,x,x,x,48
CC(/C=N/NC(=O)c1cccnc1)=C\c1ccccc1,0.4,37,65*,16
CC(C)NC(=NCc1ccc(Cl)cc1Cl)Nc1ccccc1,x,x,x,-2
C(=N\Nc1nc2ccccc2[nH]1)/c1ccc2c(c1)OCO2,0.5,22,55*,4
Cc1ccc(NC(CC(=O)c2ccccc2)c2ccc(F)cc2)cc1 (centres undefined),1,11,0,2
Cc1ccsc1/C=N/Nc1nc2ccccc2[nH]1,0.3,1,74*,7
Cc1cccc(C(=O)O/N=C(\N)c2cccc([N+](=O)[O-])c2)c1,0.1,2,87*,45
Cc1cc(NCCCn2ccnc2)n2ncc(-c3ccc(Cl)cc3)c2n1,0.7,7,34,54*
COc1ccc(-c2noc(COC(=O)c3ccco3)n2)cc1OC,x,x,x,-2
O=C(/C=C/c1ccco1)Nc1ccccn1,0.3,29,69*,20
O=C(Nc1cccc(O)c1)c1noc2c1CCc1ccccc1-2,0.1,7,87*,71*
COc1ccc(-c2nc(CS(=O)CC(=O)NCc3ccc(Cl)cc3)c(C)o2)cc1OC (centres undefined),x,x,x,7
Cc1ccc(/C(N)=N/OC(=O)c2cccc(F)c2)cc1,0.4,28,61*,85*
CC(C)Oc1cccc(-c2cc(C(=O)NC(=S)N(C)c3ccccc3C(=O)O)c3ccccc3n2)c1,0.4,28,64*,33
C/C(=N\NC(=O)c1csc(C)c1C)c1ccco1,0.2,41,79*,55*
CCS(=O)(=O)c1ccc(N=Nc2ccc(O)c3ncccc23)c(OC)c1,0.9,-11,10,70*
Cc1ccccc1CN1C(=O)c2ccccc2C1c1nnnn1Cc1ccccc1 (centres undefined),x,x,x,-8
CCOC(=O)c1ccc2c(c1)nc(-c1ccccn1)n2CC,x,x,x,56*
SMILES,FLuc act counter,PPC-1+TRAIL kill,FLuc inh counter,TRAIL sens C8
CCCCCCCCCCn1ccc(=N)cc1,x,47,x,55*
Cc1ccc(S(=O)(=O)N2CCN(C(=O)N3CCOCC3)C2C(C)C)cc1 (centres undefined),1.1,-7,-5,1
COc1ccc(S(=O)(=O)NC2CC(=O)N(c3ccc4c(c3)OCCO4)C2)cc1 (centres undefined),x,x,x,4
CC1CN(Cc2ccccc2)c2ccccc2NC1=S (centres undefined),1,52*,1,1
CC(=O)Nc1nc(-c2ccc([N+](=O)[O-])cc2)cs1,1,16,-3,2
CCN(CC)S(=O)(=O)c1ccc(C(=O)OCC(=O)Nc2ccc(-c3nc4ccc(C)cc4s3)cc2)cc1,0.7,28,33,75*
CCN(CC)CC(=O)Nc1ccc(-c2ccc(NC(=O)CN(CC)CC)c(OC)c2)cc1OC,1.1,40,-7,7
COc1cccc(/C=N/Nc2nn3cnnc3c3ccccc23)c1,0.3,37,71*,64*
CCCn1cnc2cc(NC(=O)c3ccco3)ccc21,x,x,x,46
C/C(=N/OC(=O)c1c(-c2c(Cl)cccc2Cl)noc1C)c1cnccn1,1.1,-4,-6,-2
COCCn1c(C)cc(C2=NNC(=Nc3ccc(OC)cc3)SC2)c1C,1,7,-2,12
NC1=NC[C@H](Cc2ccc(O)cc2)N1CCc1cc(C(F)(F)F)cc(C(F)(F)F)c1,x,0,x,1
CC(C)C[C@H](NC(=O)c1nc[nH]c1C(=O)N[C@@H](CC(C)C)C(=O)OC(C)(C)C)C(=O)OC(C)(C)C,x,6,x,55*
COc1ccc(CNC(=O)CSc2nnc3c(n2)[nH]c2ccc(OC)cc23)cc1,x,x,x,-7
CCN(CC)c1ccc(/C=N/Nc2nc(C)cc(=O)[nH]2)c(O)c1,0.7,58*,25,49
CCC(=O)Nc1cccc(-c2nc3ccccc3o2)c1,1,-2,0,21
COc1cccc2c1C(=O)c1c(O)c3c(c(O)c1C2=O)C[C@@](O)(C(=O)CO)C[C@@H]3O[C@H]1C[C@H](N)[C@@H](O)[C@H](C)O1,x,x,x,57*
COc1ccc(-n2c(SCC(=O)N/N=C(\C)c3cccnc3)nc3ccccc3c2=O)cc1,x,2,x,-3
COc1cccc(N/C=C/C(=O)c2ccc(Cl)cc2)c1,0.2,53*,83*,53*
CCN1C[C@@H]2[C@@H]3C(=O)N(Cc4ccccc4)C(=O)[C@@H]3[C@](CC)(C(=O)OC)N2C1=NC,x,x,x,-5
CCOc1ccc(S(=O)(=O)N2CCCC(C(=O)NCc3ccncc3)C2)cc1 (centres undefined),x,x,x,3
C/C(=N/NC(=O)c1ccco1)c1cccc(NC(=O)c2ccc(C)o2)c1,0.8,21,25,14
O=C(CCCN1C(=O)C2CC=CCC2C1=O)Nc1ccccc1F (centres undefined),x,x,x,0
O=C(N/N=C/c1cn(-c2ccccc2)nc1-c1cccs1)c1ccncc1,0.9,23,14,4
O=C(CSc1ccccc1F)NC(=O)c1ccccc1Br,x,x,x,-12
SMILES,FLuc act counter,PPC-1+TRAIL kill,FLuc inh counter,TRAIL sens C8
O=C(Nc1nc(=O)c2ccccc2s1)c1ccc(Cl)cc1,0.6,29,43,67*
COc1ccc(CN(C)CC(=O)NC2CCCc3ccccc32)cc1OC (centres undefined),1,14,-5,-6
CN(C(=O)CN1CCN(c2cnn(-c3ccccc3)c(=O)c2Cl)CC1)C1CCS(=O)(=O)C1 (centres undefined),x,x,x,-7
O=C(O)c1ccccc1-c1ccccc1C(=O)Nc1ccc2c(c1)CCC2,x,x,x,10
CC(C)C1CC(C(F)(F)F)n2nc(C(=O)O)cc2N1 (centres undefined),1.1,9,-7,-6
CC1CCN(c2nc(-c3cccnc3)nc3scc(-c4ccccc4)c23)CC1,1.1,6,-9,12
CCOc1ccc(NC(=O)COc2ccccc2)c([N+](=O)[O-])c1,0.4,22,59*,31
Cn1cccc1C(=O)NC(=O)COC(=O)C12CC3CC(CC(O)(C3)C1)C2,0.4,-11,57*,2
CN(C1CCCCC1)S(=O)(=O)c1ccc(S(=O)(=O)N(CC(=O)Nc2ccccc2)C2CC2)cc1,x,8,x,3
Cc1cccc(NS(=O)(=O)c2cccc(C(=O)NCCCN3CCOCC3)c2)c1,x,x,x,3
Clc1c(-c2ccccc2)nnn1-c1ccccc1,0.3,9,69*,21
CC(C)(C)OC[C@H](NC(=O)c1[nH]cnc1C(=O)Nc1ccccc1F)C(=O)OC(C)(C)C,x,x,x,60*

# High-throughput results from PubChem.
